In ChEMBL document CHEMBL1157101, “A series of alpha-heterocyclic carboxaldehyde thiosemicarbazones inhibit topoisomerase IIalpha catalytic activity” (J Med Chem, 2010):
Active and inactive are the calls of the source. The rule behind the calls is not given here.

Key:
CCRF S-180 = experiment: Antitumor activity against mouse S180 cells transplanted in Kunming mouse assessed as inhibition of tumor growth at 50 mg/kg/day, iv for 2 days; type: functional; details: CCRF S-180, 48 h
Summary of the method: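 Female Kunming mice, 7 weeks old, 18-22 g, were inoculated sc in the right armpit with S-180 sarcoma. Dosing started the next day: the drug iv, vehicle controls normal saline. After treatment, mice were killed, and solid tumors were excised and weighed. Inhibitory rate (%) = (mean control tumor weight − mean treated tumor weight)/mean control tumor weight × 100.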

Mus musculus = experiment: Toxicity in Kunming mouse bearing mouse S180 cells assessed as change in body weight at 50 mg/kg/day, ip for 2 days (reference value: 18.1 g); type: organism-based, CCRF S-180; set-up: route intraperitoneal; details: in vivo, 48 h
HL-60 = experiment: Antiproliferative activity against human HL60 cells after 72 hrs by sulforhodamine B assay; type: functional, cell-based; details: HL-60, 72 h, in the assay text read “MTT assay” for “sulforhodamine B assay”
Summary of the method: (§1)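 Cells seeded and exposed in triplicate to graded compound concentrations for 72 h. Suspension cells read by MTT conversion to coloured product; adherent cells read by sulforhodamine B. IC50 (50% growth inhibition versus untreated control) derived by the Logit method.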

HT-29 = experiment: Antiproliferative activity against human HT-29 cells after 72 hrs by sulforhodamine B assay; type: functional, cell-based; details: HT-29, 72 h; summary of the method: as §1
SGC-7901 = experiment: Antiproliferative activity against human SGC7901 cells after 72 hrs by sulforhodamine B assay; type: functional, cell-based; details: SGC-7901, 72 h; summary of the method: as §1
HeLa = experiment: Antiproliferative activity against human HeLa cells after 72 hrs by sulforhodamine B assay; type: functional, cell-based; summary of the method: as §1
[1] = target: DNA topoisomerase 2-alpha (Homo sapiens, UniProt P11388); experiment: Inhibition of human topoisomerase 2 alpha-mediated decatenation of kDNA at 100 uM after 15 mins
DNA topoisomerase 2-alpha, sequence (P11388 whole entry): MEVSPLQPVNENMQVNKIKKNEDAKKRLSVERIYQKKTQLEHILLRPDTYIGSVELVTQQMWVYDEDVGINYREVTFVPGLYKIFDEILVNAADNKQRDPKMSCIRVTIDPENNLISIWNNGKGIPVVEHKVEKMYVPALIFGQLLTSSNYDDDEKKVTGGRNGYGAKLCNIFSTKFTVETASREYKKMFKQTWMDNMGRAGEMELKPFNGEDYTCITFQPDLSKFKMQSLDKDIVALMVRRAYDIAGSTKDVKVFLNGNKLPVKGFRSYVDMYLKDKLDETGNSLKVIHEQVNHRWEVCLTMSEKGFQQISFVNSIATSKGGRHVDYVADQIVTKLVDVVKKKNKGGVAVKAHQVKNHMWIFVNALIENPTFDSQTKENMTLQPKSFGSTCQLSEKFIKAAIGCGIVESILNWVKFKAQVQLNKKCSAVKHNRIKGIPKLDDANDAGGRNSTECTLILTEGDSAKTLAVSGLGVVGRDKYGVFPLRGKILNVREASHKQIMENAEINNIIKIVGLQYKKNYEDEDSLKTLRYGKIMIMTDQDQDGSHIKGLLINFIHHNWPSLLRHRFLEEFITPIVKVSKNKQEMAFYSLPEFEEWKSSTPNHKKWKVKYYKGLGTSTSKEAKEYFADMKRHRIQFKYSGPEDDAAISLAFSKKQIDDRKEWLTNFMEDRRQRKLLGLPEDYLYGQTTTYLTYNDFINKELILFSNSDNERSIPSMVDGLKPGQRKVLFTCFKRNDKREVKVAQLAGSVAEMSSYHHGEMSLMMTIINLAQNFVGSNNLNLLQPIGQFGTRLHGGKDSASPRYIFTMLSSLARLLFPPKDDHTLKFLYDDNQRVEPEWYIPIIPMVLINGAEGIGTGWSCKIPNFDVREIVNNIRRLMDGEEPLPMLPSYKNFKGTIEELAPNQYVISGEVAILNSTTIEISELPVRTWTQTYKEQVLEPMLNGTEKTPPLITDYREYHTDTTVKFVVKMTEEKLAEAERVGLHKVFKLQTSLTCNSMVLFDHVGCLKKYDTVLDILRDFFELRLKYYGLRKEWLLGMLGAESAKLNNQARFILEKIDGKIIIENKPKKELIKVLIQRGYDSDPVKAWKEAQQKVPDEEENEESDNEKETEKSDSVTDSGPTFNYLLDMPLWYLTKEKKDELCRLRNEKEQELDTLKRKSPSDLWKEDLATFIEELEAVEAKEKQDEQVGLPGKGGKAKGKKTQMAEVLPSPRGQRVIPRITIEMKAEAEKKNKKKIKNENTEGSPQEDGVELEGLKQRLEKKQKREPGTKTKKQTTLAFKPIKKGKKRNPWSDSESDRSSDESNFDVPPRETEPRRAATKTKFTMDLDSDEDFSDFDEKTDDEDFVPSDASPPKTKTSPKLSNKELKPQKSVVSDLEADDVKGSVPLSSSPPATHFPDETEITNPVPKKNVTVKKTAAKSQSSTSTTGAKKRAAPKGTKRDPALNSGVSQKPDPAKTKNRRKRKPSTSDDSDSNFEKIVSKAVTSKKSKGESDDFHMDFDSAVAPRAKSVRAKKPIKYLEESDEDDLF

Row | Compound | inhibition in vivo at 50 mg/kg/day (CCRF S-180) [%] | Activity (Mus musculus) [g] | IC50 (HL-60) [µM] | IC50 (HT-29) [µM] | IC50 (SGC-7901) [µM] | IC50 (HeLa) [µM] | inhibition (active/not active) [1]
1 | O=c1[nH]cc(F)c(=O)[nH]1 [FLUOROURACIL] | 80.7 | 27.5 |  |  |  |  | 
2 | S=C(N/N=C/c1ccc2ccccc2n1)Nc1cccc(Cl)c1 |  |  | 28.8 | 48.1 | 61.3 | 52.5 | 
3 | NC(=S)N/N=C/c1nc2ccccc2s1 |  |  | > 100 | > 100 | > 100 | 5.35 | inactive
4 | S=C(N/N=C/c1ccc2ccccc2n1)Nc1ccccc1 |  |  | 9.13 | 17 | 26.5 | 27.4 | 
5 | NC(=S)N/N=C/c1cc2ccccc2s1 |  |  | > 100 | 99.2 | > 100 | 6.77 | inactive
6 | S=C(N/N=C/c1ccc2ccccc2n1)Nc1ccc(Cl)cc1 |  |  | > 100 | 97.2 | 87.6 | > 100 | 
7 | N#Cc1ccc(NC(=S)N/N=C/c2ccc3ccccc3n2)cc1 |  |  | 4.66 | 15.6 | 23.7 | 20 | 
8 | S=C(N/N=C/c1ccc2ccccc2n1)Nc1cccc(Br)c1 |  |  | 53.8 | 58.9 | 78.6 | 70 | 
9 | COc1ccccc1NC(=S)N/N=C/c1ccc2ccccc2n1 |  |  | 91.7 | > 100 | > 100 | > 100 | 
10 | Cc1csc2sc(/C=N/NC(N)=S)c(C)c12 |  |  | > 100 | 57.5 | > 100 | 1.12 | inactive
11 | NC(=S)N/N=C/c1nc2ccccc2c2ncccc12 |  |  | > 100 | 11.5 | 7.36 | 21.9 | Active
12 | NC(=S)N/N=C/c1ccc2cccnc2n1 |  |  | > 100 | 12.8 | > 100 | > 100 | inactive
13 | Fc1ccc(NC(=S)N/N=C/c2ccc3ccccc3n2)cc1 |  |  | 17 | 28.5 | 32.3 | 33.2 | 
14 | FC(F)(F)c1ccccc1NC(=S)N/N=C/c1ccc2ccccc2n1 |  |  | 13.2 | 18.1 | 20.7 | 18.8 | 
15 | CN(C)C(=S)N/N=C/c1nc2ccccc2c2ncccc12 |  |  | 0.43 | 0.04 | 0.04 | 1.72 | Active
16 | CN(C)C(=S)N/N=C/c1ccc2cccnc2n1 |  |  | 0.56 | 0.41 | 0.63 | 0.97 | Active
17 | CC(C)c1cccc(C(C)C)c1NC(=S)N/N=C/c1ccc2ccccc2n1 |  |  | 19.5 | 20.7 | 23.5 | 16.4 | 
18 | Cc1cccc(NC(=S)N/N=C/c2ccc3ccccc3n2)c1 |  |  | > 100 | > 100 | > 100 | > 100 | 
19 | NC(=S)N/N=C/c1cc2cccnc2s1 |  |  | > 100 | > 100 | 100 | 6.29 | 
20 | S=C(N/N=C/c1ccc2ccccc2n1)Nc1ccc(Br)cc1 |  |  | 27.5 | 54.4 | 69.4 | 56.8 | 
